Test results from ChEMBL document CHEMBL3352492, “Selenorhodamine photosensitizers for photodynamic therapy of P-glycoprotein-expressing cancer cells” (J Med Chem, 2014).
Calls of active or inactive are those of the source. No cut-off for these calls is given here.

Key:
Colon 26 [1] = experiment: Drug uptake in mouse Colon 26 cells at 0.5 uM in absence of 100 uM verapamil by flow cytometry; assay type: ADME, cell-based; conditions: colon 26, 0.5 µM
Method in brief: (§1)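 Colo-26 cells given 0.5 μM dye for 1 h, with or without 100 μM verapamil. Uptake read by flow cytometry as relative fluorescence, excitation 561 nm and emission 710 nm. Error bars are SD.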

Colon 26 [2] = experiment: Dark toxicity in mouse Colon 26 cells assessed as cell surviving fraction at 0.1 to 0.5 uM incubated for 1 hr by sulforhodamine B assay; assay type: cell-based; conditions: colon 26, 1 h
Method in brief: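 Colo-26 murine colon carcinoma cells, 10 000 per well, grown 24 h in RPMI 1640 with 10% FBS. Dye at 0.1–0.5 μM for 1 h in the dark, then fresh medium and 48 h at 37 °C, 5% CO2. Viability by sulforhodamine B, absorbance at 570 nm, reported as surviving fraction.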

Colon 26 [3] = experiment: Photo-toxicity in mouse Colon 26 cells assessed as reduction in cell surviving fraction at =< 0.5 uM and up to 1 Jcm'-2 of continuous illumination with 350 to 700 nm light incubated for 48 hrs by sulforhodamine B assay; assay type: functional, cell-based
Method in brief: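 Colo-26 cells, 10 000 per well, grown 24 h in RPMI 1640 with 10% FBS. Dye at ≤0.5 μM for 1 h in the dark. Irradiated up to 1.0 J cm^-2 with 350–700 nm tungsten–halogen light at 3.7–4.1 mW cm^-2, then 48 h at 37 °C. Survival by sulforhodamine B at 570 nm.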

Colon 26 [4] = experiment: Drug uptake in mouse Colon 26 cells at 0.5 uM in presence of 100 uM verapamil by flow cytometry; assay type: ADME, cell-based; conditions: colon 26, 0.5 µM; method in brief: as §1
[5] = Photo-stability assessed as drug degradation exposed to after 230 Jcm'-2 of continuous illumination with 350 to 800 nm light in solutions of 10% CH3OH in pH 7.4 buffer; assay type: physicochemical; conditions: solution of 10% CH3OH in pH 7.4 buffer, read-out: Drug degradation
Colon 26 [6] = experiment: Photo-toxicity against mouse Colon 26 cells at 0.15 uM incubated in dark for 1 hr then irradiated with light dose of 1 Jcm'-2 of 611 nm laser light measured after 48 hrs by sulforhodamine B assay; assay type: functional, cell-based
Method in brief: (§2)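 Colo-26 murine colon carcinoma cells were grown in RPMI 1640 with L-glutamine, 10% FBS and 1% penicillin–streptomycin. They were plated at 10 000 cells/well and held 24 h. Selenorhodamine was added at 0.15 μM (final) and cells were kept 1 h in the dark. Cells were then irradiated with a tunable dye laser at λmax ± 2 nm, 3.2 mW cm⁻², to 1 J cm⁻². Medium was replaced, followed by 48 h at 37 °C, 5% CO₂. Viability was read by sulforhodamine B at 570 nm.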

Colon 26 [7] = experiment: Potentiation of doxorubicin-induced cytotoxicity against mouse Colon 26 cells at 0.15 uM incubated in dark for 1 hr by sulforhodamine B assay; assay type: functional, cell-based
Method in brief: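 Colo-26 cells were plated at 10 000/well and held 24 h. Doxorubicin (0.005–5.0 μM) was applied with or without 0.15 μM selenorhodamine, with Dox-only and dye-only controls, for 1 h in the dark with no irradiation. Medium was replaced, then 48 h at 37 °C, 5% CO₂. Surviving fraction by sulforhodamine B assay (570 nm); six replicates; Student's t-test pairwise.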

Colon 26 [8] = experiment: Photo-toxicity in mouse Colon 26 cells assessed as reduction in cell surviving fraction at 0.5 Jcm'-2 of continuous illumination with 350 to 700 nm light incubated for 48 hrs by sulforhodamine B assay; assay type: functional, cell-based; conditions: Colon 26, 48 h
Method in brief: (§3)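 Colo-26 cells were incubated 1 h in the dark with 0.1–0.5 μM […], then irradiated up to 1.0 J cm^-2 with 350–700 nm tungsten–halogen light (3.7–4.1 mW cm^-2). Cells were kept 48 h and survival was measured by sulforhodamine B assay.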

Colon 26 [9] = experiment: Photo-toxicity in mouse Colon 26 cells assessed as reduction in cell surviving fraction at 1 Jcm'-2 of continuous illumination with 350 to 700 nm light incubated for 48 hrs by sulforhodamine B assay; assay type: functional, cell-based; conditions: Colon 26, 48 h; method in brief: as §3
[10] = Photo-stability assessed as drug degradation exposed to after 230 Jcm'-2 of continuous illumination with 500 to 800 nm light in solutions of 10% CH3OH in pH 7.4 buffer; assay type: physicochemical; conditions: solution of 10% CH3OH in pH 7.4 buffer, read-out: Drug degradation
[11] = Permeability in MDCK2-MDR1 cells assessed as cell associated fraction by measuring mass fraction extracted from cell monolayer by methanol wash after 1 hr flux in apical to basolateral direction at 5 uM in presence of 4.3 mg/ml BSA and in absence of P-gp inhibitor LSN335984 by mass spectrometry; assay type: ADME, cell-based, Canis lupus familiaris; conditions: dog, mdck-ii
Method in brief: (§4)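 MDCKII-MDR1 cells seeded at 50 000 cells cm^-2 on Transwell polycarbonate filters, used on day 6. After a rinse in DPBSH at 37 °C, monolayers were preincubated 30 min in 4.3 mg mL^-1 BSA/DPBSH with or without 5 μM P-gp inhibitor LSN 335984. Then 5 μM dye was added apically and run 1 h AB flux at 37 °C with nutation. Monolayers were rinsed in cold DPBS and extracted 3 min in methanol, and compound was quantified by LC-MS/MS. Cell-associated value is the percentage of added mass recovered.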

Colon 26 [12] = experiment: Photo-toxicity in mouse Colon 26 cells assessed as reduction in cell surviving fraction at 0.15 uM at 1 Jcm'-2 of continuous illumination with 350 to 700 nm light incubated for 48 hrs by sulforhodamine B assay; assay type: functional, cell-based
[13] = Permeability in MDCK2-MDR1 cells assessed as cell associated fraction by measuring mass fraction extracted from cell monolayer by methanol wash after 1 hr flux in apical to basolateral direction at 5 uM in presence of 4.3 mg/ml BSA and in presence of P-gp inhibitor LSN335984 by mass spectrometry; assay type: ADME, cell-based, Canis lupus familiaris; conditions: dog, mdck-ii; method in brief: as §4
[14] = Lipophilicity, log P of the compound by pH 7.4 at 23 degC by UV-visible spectrophotometry based shake flask method; assay type: physicochemical; conditions: buffer
Method in brief: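 Shake-flask method. A saturated n-octanol solution of dye was mixed with an equal volume of PBS, pH 7.4, at 23 °C for 3–5 min, then left 1 h to settle. The concentration in each layer was measured by UV–visible spectrophotometry.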

Colon 26 [15] = experiment: Potentiation of 0.5 uM doxorubicin-induced cytotoxicity against mouse Colon 26 cells at 0.15 uM incubated in dark for 1 hr then irradiated with light dose of 1 Jcm'-2 of 611 nm laser light measured after 48 hrs by sulforhodamine B assay; assay type: functional, cell-based
Method in brief: (§5)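 Colo-26 cells were plated at 10 000/well and held 24 h. Doxorubicin (0.005, 0.05, 0.5, 1.0 or 5.0 μM) was added with 0.15 μM selenorhodamine, both diluted in RPMI from stocks, with Dox-only and dye-only wells. After 1 h in the dark, cells were laser-irradiated at λmax ± 2 nm, 3.2 mW cm⁻², 1 J cm⁻². Fresh medium, then 48 h at 37 °C, 5% CO₂. Surviving fraction by SRB absorbance at 570 nm; six replicates.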

Colon 26 [16] = experiment: Potentiation of 1 uM doxorubicin-induced cytotoxicity against mouse Colon 26 cells assessed as cell surviving fraction at 0.15 uM incubated in dark for 1 hr then irradiated with light dose of 1 Jcm'-2 of 611 nm laser light measured after 48 hrs by sulforhodamine B assay; assay type: functional; method in brief: as §5
[17] = Selectivity index, ratio of LD50 dark toxicity against mouse Colon 26 cells to EC50 for Photo-toxicity against mouse Colon 26 cells 1 Jcm'-2 of continuous illumination with 350 to 700 nm light; assay type: cell-based; conditions: read-out: Ratio LD50/EC50
Colon 26 [18] = experiment: Photo-toxicity in mouse Colon 26 cells assessed as reduction in cell surviving fraction at 0.15 uM at >5 Jcm'-2 of continuous illumination with 350 to 700 nm light incubated for 48 hrs by sulforhodamine B assay; assay type: functional, cell-based
Colon 26 [19] = experiment: Photo-toxicity against mouse Colon 26 cells at 0.15 uM incubated in dark for 1 hr then irradiated with light dose of 1 Jcm'-2 of 613 nm laser light measured after 48 hrs by sulforhodamine B assay; assay type: functional, cell-based; method in brief: as §2
Colon 26 [20] = experiment: Potentiation of doxorubicin-induced cytotoxicity against mouse Colon 26 cells at 0.15 uM incubated in dark for 1 hr then irradiated with light dose of 1 Jcm'-2 of 613 nm laser light measured after 48 hrs by sulforhodamine B assay; assay type: functional, cell-based; method in brief: as §5
Colon 26 [21] = experiment: Photo-toxicity in mouse Colon 26 cells assessed as reduction in cell surviving fraction at 15 Jcm'-2 of continuous illumination with 360 to 800 nm light incubated for 48 hrs by sulforhodamine B assay; conditions: Colon 26, 48 h

Row | Structure (SMILES) | Drug uptake (Colon 26 [1]) | Activity (Colon 26 [2]) | Activity (Colon 26 [3]) | Activity (Colon 26 [7]) | EC50 (Colon 26 [8]) [µM] | EC50 (Colon 26 [9]) [µM] | logD [14] | fold change (FC) (Colon 26 [4]) | also measured
1 | CN1CCC(C)(C)c2cc3c(-c4ccc(C(=S)N5CCCCC5)s4)c4ccc(=[N+](C)C)cc-4sc3cc21.F[P-](F)(F)(F)(F)F | Active | > 0.95 | inactive | – | – | – | – | – | Drug uptake (Colon 26 [4]): Not Active
2 | CN1CCC(C)(C)c2cc3c(-c4ccc(C(=S)N5CCCCC5)s4)c4ccc(=[N+](C)C)cc-4[se]c3cc21.[Cl-] | Active | – | – | inactive | 0.22 | 0.14 | 1.61 | – | degraded [5]: 50%; Activity (Colon 26 [6]): Active; degraded [10]: 50%; Activity [11]: 45%; Activity (Colon 26 [12]): Active; Activity [13]: 55%; Activity (Colon 26 [15]): Active; Activity (Colon 26 [16]): <=0.2
3 | CCN(CC)C(=O)c1ccc(-c2c3ccc(=[N+](C)C)cc-3[se]c3cc4c(cc23)C(C)(C)CCN4C)s1.[Cl-] | – | – | – | inactive | 0.31 | 0.3 | 2.26 | 5 | selectivity ratio [17]: 26; Activity (Colon 26 [18]): Active; Activity (Colon 26 [19]): inactive; Activity (Colon 26 [20]): inactive
4 | CCN(CC)C(=O)c1ccc(-c2c3ccc(=[N+](C)C)cc-3sc3cc4c(cc23)C(C)(C)CCN4C)s1.F[P-](F)(F)(F)(F)F | – | > 0.95 | inactive | – | – | – | – | 7 | –
5 | CN(C)c1ccc(-c2cc(-c3ccc(N)cc3)[s+]c(-c3ccc(N)cc3)c2)cc1 | – | – | – | – | – | – | – | – | EC50 (Colon 26 [21]): 0.07 µM
6 | CN1CCC(C)(C)c2cc3c(-c4ccc(C(=O)N5CCCCC5)s4)c4ccc(=[N+](C)C)cc-4[se]c3cc21.[Cl-] | – | – | – | inactive | > 0.5 | 0.41 | 2.23 | – | Activity [11]: 16%; Activity [13]: 39%; Activity (Colon 26 [19]): inactive; Activity (Colon 26 [20]): inactive
7 | CCN(CC)C(=S)c1ccc(-c2c3ccc(=[N+](C)C)cc-3sc3cc4c(cc23)C(C)(C)CCN4C)s1.F[P-](F)(F)(F)(F)F | Active | > 0.95 | inactive | – | – | – | – | 1.3 | –
8 | CN1CCC(C)(C)c2cc3c(-c4ccc(C(=O)N5CCCCC5)s4)c4ccc(=[N+](C)C)cc-4sc3cc21.F[P-](F)(F)(F)(F)F | – | > 0.95 | inactive | – | – | – | – | – | –
9 | CCN(CC)C(=S)c1ccc(-c2c3ccc(=[N+](C)C)cc-3[se]c3cc4c(cc23)C(C)(C)CCN4C)s1.[Cl-] | Active | – | – | inactive | 0.2 | 0.17 | 2.41 | 1.3 | degraded [5]: 50%; selectivity ratio [17]: 56; Activity (Colon 26 [6]): Active; degraded [10]: 50%; Activity (Colon 26 [12]): Active; Activity (Colon 26 [15]): Active; Activity (Colon 26 [16]): <=0.2
